# IMP-1 inh – inhibitors of Pseudomonas aeruginosa IMP-1 metallo-beta-lactamase. purified IMP-1, nitrocefin hydrolysis, epi-absorbance fluorescence. inhibition, % at 5.6 µM. hit rate 0.45% among 290,000. AID 1556;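 active = inhibition above the mean plus 3 SD of all compounds in the same screening run, cut at about 4.5% in these data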;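 note: 0% = IMP-1 with DMSO and 100% = DMSO wells lacking enzyme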
#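 System: purified IMP-1 / Input: IMP-1 dispensed at 0.2 nM / Medium: 50 mM HEPES pH 7.1, 50 µM ZnSO4, 0.05% Brij 35 / Timing: 15 min enzyme–compound preincubation, then 25 min nitrocefin reaction, 25 °C / Technique: plate fluorescence quenching by hydrolysis product, ex 480/em 530 nm / Repeats: singlicate testing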
# BCLXL inh – blocks human Bcl-xL binding to Bim BH3 peptide. Q07817. GST-Bcl-xL / FITC-Bim BH3 peptide fluorescence polarization. inhibition, % at 10.9 µM. hit rate 0.7% among 320,000. AID 2129;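 active = inhibition above the mean of all tested compounds plus 3 SD, cutoff set per campaign, cut at about 30% in these data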;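 note: 0% = DMSO wells and 100% = unlabeled Bim-BH3 peptide competitor; inhibitors lower millipolarization by displacing the labeled peptide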
# Target sequence (Q07817 whole entry, looked up): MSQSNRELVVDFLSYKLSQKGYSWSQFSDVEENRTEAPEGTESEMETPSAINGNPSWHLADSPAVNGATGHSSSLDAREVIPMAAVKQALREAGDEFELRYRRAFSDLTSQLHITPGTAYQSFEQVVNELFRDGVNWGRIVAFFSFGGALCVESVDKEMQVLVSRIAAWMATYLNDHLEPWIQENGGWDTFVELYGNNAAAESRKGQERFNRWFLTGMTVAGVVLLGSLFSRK
# EBV gp42 inh – EBV gp42 inhibition | hit rate 0.42% among 220,000 | inhibition, % (tested at 21.74 µM) | Fluorescence polarization binding assay, mP read-out; in the data active = inhibition above about 50%
# Target sequence (Q1HVG2 whole entry, looked up): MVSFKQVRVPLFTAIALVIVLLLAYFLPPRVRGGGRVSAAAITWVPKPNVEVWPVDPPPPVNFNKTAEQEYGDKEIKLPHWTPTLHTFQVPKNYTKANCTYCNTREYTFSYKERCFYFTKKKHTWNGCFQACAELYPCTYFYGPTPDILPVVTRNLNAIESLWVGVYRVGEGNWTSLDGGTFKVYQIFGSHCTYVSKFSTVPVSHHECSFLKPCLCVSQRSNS
# VIM-2 inh – blocks Pseudomonas aeruginosa VIM-2 metallo-beta-lactamase; purified VIM-2, nitrocefin hydrolysis, epi-absorbance fluorescence; inhibition, % at 5.6 µM; hit rate 0.89% among 290,000; AID 1527;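 active = inhibition above the mean of all tested compounds plus 3 SD, cutoff set per screening run, cut at about 7.5% in these data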;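 note: red hydrolysis product quenches plate fluorescence so inhibitors raise well fluorescence; 0% = enzyme with DMSO and 100% = DMSO without enzyme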
# MEX-5 binding – C. elegans MEX-5 TCR-2 RNA binding activity | Q9XUB2 | MEX-5/FITC-TCR2 RNA binding, fluorescence polarization; stronger effect = lower value | activity score (negative = inhibition of binding), % at 10 µM | hit rate 0.38% among 300,000 | AID 1832;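 active = inhibition past about -25% in most replicates, and total fluorescence under double the plate's negative control median, limit read from the data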;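 note: 0% = DMSO and -100% = 5 µM competing unlabeled TCR2 RNA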
# GLD-1 TGE inh – GLD-1-TGE RNA interaction inhibition (C. elegans); purified GLD-1 + fluorescein TGE RNA, fluorescence polarization; inhibition, % at 5.96 µM; Q17339; hit rate 0.44% among 320,000;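 active = percent inhibition above a per-plate cutoff, the plate mean of test compounds plus 3 SD, cut at about 30% in these data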;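 note: 0% = DMSO wells with GLD-1 and probe and 100% = wells lacking GLD-1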
# Numbers without * were called inactive; ? = inconclusive; nt = no result shown. This is a sample that favours compounds with a hit; in the whole collection about 2.2% have one here.
SMILES,IMP-1 inh,BCLXL inh,EBV gp42 inh,VIM-2 inh,MEX-5 binding,GLD-1 TGE inh
COc1cccc(C(C[N+](=O)[O-])c2c(C)[nH]n(-c3ccccc3)c2=O)c1 (stereo not drawn),1.7,5.8,nt,12.1*,3.2,-3.6
CCOc1ncccc1C(=O)OCC(=O)NCc1cccs1,nt,nt,nt,nt,nt,3.1
C=CCn1c(=O)/c(=C/c2cc(OC)c(OC)c(OC)c2)s/c1=C(/C#N)c1nc2ccccc2n1C,-0.7,112.3*,95.9*,0.4,?,1.0
O=C(O)c1cc([N+](=O)[O-])ccc1NCCc1ccccc1,-1.1,-0.9,-5.3,1.1,0.4,-5.6
O=C(O)C1Nc2ccc(Br)cc2C2C=CCC12 (stereo not drawn),-3.2,78.6*,nt,-0.5,-29.7*,6.8
Cc1ccc2c(N)c(C)ccc2c1,-3.0,5.2,-17.1,-0.9,-2.1,8.7
CSc1nnc(N2C(=O)C(O)=C(C(=O)c3ccco3)C2c2ccccc2F)s1 (stereo not drawn),-1.3,69.5*,nt,1.8,2.0,86.3*
O=[N+]([O-])c1ccccc1-c1ccc(/C=N/n2cnnc2)o1,-3.4,7.7,-2.0,3.0,0.3,-2.4
Cc1ccc2cc(/C=C3\N=C(c4ccccc4)OC3=O)c(N3CCOCC3)nc2c1,0.4,-3.7,157.5*,-0.6,-33.8*,0.2
O=C(NNC(=O)c1ccccc1O)c1ccco1,-2.7,8.1,-6.8,-3.5,-29.2*,5.3
Cc1ccc(CNC(=O)c2cc3c(=O)n4ccccc4nc3n(Cc3ccco3)c2=N)cc1,nt,3.5,nt,nt,-3.3,12.9
CCC(C)(C)NS(=O)(=O)c1cc(CN2C(=O)c3cccnc3C2=O)ccc1OC,-1.6,0.1,nt,-2.3,0.4,-8.3
CCOC(=O)N1CCN(c2cc(NCCC(=O)O)c3c4c(onc24)-c2ccccc2C3=O)CC1,-1.2,42.7*,-4.2,1.9,nt,22.5
COc1ccc2c3c([nH]c2c1)C1CC2C(CC(O)C(OC)C2C(=O)O)CN1CC3 (stereo not drawn),-1.4,40.0*,5.8,-2.2,-34.6*,-2.6
CCOc1cccc(=O)c2c(C)n(-c3ccc(C(=O)O)cc3)c(C)c12,-1.0,59.1*,-2.1,4.8,-35.7*,29.4
CC1=NNC(=O)C1Cc1ccc(F)cc1 (stereo not drawn),-2.6,4.4,-0.7,8.4*,1.4,-2.8
CCN(CC)CCCn1c2c(c(SCC(=O)Nc3ccc4c(c3)OCCO4)nc1=O)CCC2,nt,3.7,nt,nt,2.0,4.1
CCC(=O)OC1(C)C(=O)C=C2C=C(C3CC3)OC=C2C1=O (stereo not drawn),nt,59.3*,nt,nt,-13.5,38.8*
CC(=O)Oc1ccc(/C=N\NC(=O)c2cc3c(ccc4ccccc43)o2)cc1,4.9*,-1.0,nt,-2.5,-2.4,7.1
CN(C)c1ccc(CC2C(=O)Nc3ccccc32)cc1 (stereo not drawn),-3.8,45.8*,-4.0,-0.7,-5.9,21.4
Cc1cc(NC(=O)c2ccc3c(c2)OCO3)no1,4.7*,-2.5,-19.3,1.2,2.4,2.8
CN(C)CCCNc1nc(-c2ccccc2)nc2ccccc12,-6.5,7.2,-10.2,2.7,-1.3,-4.2
Nc1ccccc1N=Nc1ccccc1N,-5.3,45.8*,nt,-5.6,-1.2,17.3
COc1ccc(/C=C2\Sc3ccc(C(=O)NCCCN4CCCC4)cc3N(C)C2=O)cc1OC,-0.8,5.4,nt,11.5*,0.9,-6.3
Cc1ccccc1NC(=O)CSc1nnc(-c2ccco2)c(-c2ccco2)n1,-1.3,27.0,22.7,-0.7,-6.2,5.2
SMILES,IMP-1 inh,BCLXL inh,EBV gp42 inh,VIM-2 inh,MEX-5 binding,GLD-1 TGE inh
CCc1noc(C)c1C(=O)N(C)CC(=O)Nc1ccc(OC)cc1,nt,-1.8,nt,nt,0.9,2.8
CC(C)Oc1ccc(C(CC(=O)O)Cc2ccccc2)cc1 (stereo not drawn),-1.0,5.0,nt,0.8,0.7,-2.6
Cc1ccc(C(=O)C2CCN(S(=O)(=O)c3ccc(C(=O)O)cc3)CC2)cc1,-1.4,0.8,nt,-1.9,0.6,5.4
COc1ccc(-c2ccc(CCC(=O)O)n2CC(C)C)cc1,7.1*,-0.1,-9.2,2.5,3.1,2.0
C=CCn1c(SCC(=O)Nc2ccc(OC)cc2)nc2c([nH]c3ccccc32)c1=O,0.1,-1.0,nt,-1.0,-0.6,4.6
CN(C)/C=N/c1cc(=O)[nH]c(=O)n1CC1CC1,-3.5,6.0,-7.1,-3.2,2.5,2.9
COC(=O)CSc1nc2sc3c(c2c(=O)n1-c1ccc(OC)cc1)CCN(C)C3,5.8*,nt,nt,1.9,1.6,nt
Cc1ccc(CNS(=O)(=O)c2ccc3c(c2)NC(=O)CS3)cc1,-2.5,6.5,nt,-3.3,-0.6,2.8
Cc1c2ccccc2nc2c(F)c(NC(C)C)c(F)c(F)c12,0.8,122.3*,167.8*,2.3,-33.5*,119.2*
CCS(=O)(=O)N1CCN(c2cc3c(cc2[N+](=O)[O-])n(C)c(=O)n3C)CC1,-0.3,4.9,-5.3,1.2,-1.1,-1.6
O=C(COc1ccc2c3c(c(=O)oc2c1)CCCC3)N1CCN(c2ccc(F)cc2)CC1,-0.8,3.0,nt,5.2,1.1,1.0
COc1ccc(OC)c(/C=N/NC(=O)c2ccc(=O)[nH]n2)c1,-2.9,3.7,-18.4,-2.8,-3.9,4.3
O=C(O)c1ccc(-c2ccc(/C=C3\NC(=O)N(Cc4ccc(Cl)cc4)C3=O)o2)cc1Cl,-4.6,nt,20.5,-0.4,-31.9*,nt
O=C(Nc1ccc(-c2nc3ccccc3[nH]2)cc1)c1ccc2c(c1)OCO2,28.1*,-6.4,-17.9,-0.4,1.5,1.2
CCOC(=O)c1ccccc1N/C=C1\CCCC1=O,-1.7,-6.0,-1.8,12.1*,-2.4,1.9
Cc1cc(C)n2c3c(c(C#N)c2n1)CCCC3,-7.7,-6.2,-11.6,7.7*,3.1,-13.2
O=C(Cn1cc2c(n1)CCCC2)NCc1ccccn1,-1.1,26.0,52.7*,-1.4,-9.2,19.9
CCCCCOc1ccc(C(O)C(CN2CCOCC2)c2ccccc2)cc1 (stereo not drawn),-3.0,nt,nt,-1.8,-2.1,nt
C/C=C(\C)CN1CCC(Oc2cc(C(=O)NC3CC3)ccc2OC)CC1,0.1,3.7,nt,-0.7,-0.9,-0.2
CCN(CC(=O)Nc1c(F)cccc1F)C(=O)CC1CCCCC1,nt,3.0,nt,nt,nt,2.5
C/C(=N\NC(N)=O)c1ccc(-n2ccnc2)cc1,-0.9,-0.7,2.7,2.1,1.2,-5.2
N#C/C(=C\c1ccccc1[N+](=O)[O-])C(=O)NCc1ccccc1,-0.9,33.9*,-3.9,-1.0,-1.4,30.0
CCOC(=O)Nc1ccc(NCc2ccc(F)cc2)nc1N,nt,141.4*,nt,nt,nt,132.3*
Cc1c(C(=O)c2ccc(F)cc2F)c2ccccn2c1CCC#N,-7.9,100.5*,nt,5.4,-1.2,90.1*
CCOc1ccc(-c2c(C(=O)N/N=C/c3ccc(Cl)cc3)nnn2-c2nonc2N)cc1,-1.6,4.9,nt,-5.9,0.7,-3.5
O=C(Nc1ccc(Cl)cc1)OCc1cn(-c2ccccc2)nn1,7.5*,-7.4,-4.9,-3.4,1.2,8.1
COc1ccc(C(=O)NC(C)c2nnc(SCC(=O)NC3CCCC3)n2C)cc1 (stereo not drawn),-3.2,-1.0,nt,-5.2,-3.4,11.8

# Assay outcomes (PubChem)
